# MsrA act – bovine methionine sulfoxide reductase A activation. purified bovine MsrA, absorbance read-out. activation, % at 10.6 µM. 360,000 compounds, 0.3% hits. AID 602163; in the data active = activation above about 7.5%
# ASAP1 GAP inh – blocks human ASAP1-stimulated Arf1 GTP hydrolysis; Q9ULH1; GDP FP detection; inhibition, % at 16.5 µM; 360,000 compounds, 0.19% hits; in the data active = inhibition above about 25%
# Target sequence (Q9ULH1 325-724 limits assumed): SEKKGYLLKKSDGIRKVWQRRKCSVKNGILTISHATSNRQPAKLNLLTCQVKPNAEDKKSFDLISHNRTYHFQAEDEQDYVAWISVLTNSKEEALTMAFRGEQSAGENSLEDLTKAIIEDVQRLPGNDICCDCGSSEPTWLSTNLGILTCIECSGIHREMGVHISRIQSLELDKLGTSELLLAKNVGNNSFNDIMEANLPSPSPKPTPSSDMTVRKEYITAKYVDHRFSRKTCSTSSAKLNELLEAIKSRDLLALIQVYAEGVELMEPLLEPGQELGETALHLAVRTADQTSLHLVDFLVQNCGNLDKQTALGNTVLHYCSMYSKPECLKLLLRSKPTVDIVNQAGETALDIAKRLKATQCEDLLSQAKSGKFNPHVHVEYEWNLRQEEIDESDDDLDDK
# MsrA inhibitor – bovine MsrA inhibition; purified bovine MsrA, absorbance read-out; inhibition, % at 15.5 µM; 360,000 compounds, 0.75% hits
# ARFGAP1 inh – inhibits rat ARF GTPase activating protein 1; AID 651572; Q62848; inhibition, % at 16.5 µM; 360,000 compounds, 0.26% hits; Arfgap1-stimulated ARF1 GTP hydrolysis, GDP FP detection;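 active = inhibition above a per-plate limit, mean inhibition of low control wells plus 3 SD, cut at about 25% in these data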
# Target sequence (Q62848 1-136 limits assumed): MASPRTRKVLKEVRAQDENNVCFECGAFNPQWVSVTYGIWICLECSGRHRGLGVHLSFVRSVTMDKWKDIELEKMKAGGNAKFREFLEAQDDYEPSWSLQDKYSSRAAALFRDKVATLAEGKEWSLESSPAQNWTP
#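 System: truncated rat Arfgap1 GAP domain / Medium: HEPES-based buffer, pH 7.5 / Also added: N-terminally truncated human ARF1-GTP substrate / Incubation: enzyme reaction 120 min at 25 °C after 20 min preincubation / Measured by: FP of antibody-bound GDP Alexa 633 tracer, ex 620/em 688 nm / Replicates: singlicate, each compound tested once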
# MsrA conf – confirmation of bovine MsrA inhibitors; purified bovine MsrA, absorbance read-out; shares compounds with MsrA inhibitor; inhibition, % at 15.5 µM; AID 651822; 2,300 compounds, 41% hits;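 also: coupled to thioredoxin reductase with NADPH and selenocystamine and DMSO as substrate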
# A number is an active result; 0 = inactive; - = not tested or not shown. A selection: hits, their analogues and other compounds. The true share with any hit is near 1.4%. Rule as the data show it, unless noted: active = inhibition above about 4.5%; inactive = the rest.
SMILES,MsrA act,ASAP1 GAP inh,MsrA inhibitor,ARFGAP1 inh,MsrA conf
O=c1cc(-c2ccc(O)cc2)oc2cc(O[C@@H]3O[C@H](CO)[C@@H](O)[C@H](O)[C@H]3O[C@@H]3OC[C@](O)(CO)[C@H]3O)cc(O)c12,0,0,5.3,0,0
COc1cccc(C(O)c2ncc(-c3cccc(C(F)(F)F)c3)[nH]2)c1 (configuration not stated),0,0,0,0,-
CCc1ccc(Nc2nc(C)cc(C)n2)cc1,0,0,0,0,-
O=C(OCc1cn([C@@H]2C[C@H](c3ccc(Cl)cc3)N(C(=O)C3CCCCC3)C[C@H]2O)nn1)c1ccccc1,0,0,0,0,-
Cc1sc2c(c1C)CN(CCN1CCOCC1)CN2C(=O)c1ccccc1,0,0,0,0,-
CCOC(=O)c1sc(N)c(C(=O)Nc2ccccc2)c1C,0,0,4.8,0,0
Cc1c(NC(=O)COc2cccc(Cl)c2Cl)c(=O)n(-c2ccccc2)n1C,0,0,0,0,-
COC(=O)c1sccc1NC(=O)c1ccc(Br)o1,0,0,5.7,0,0
COc1cc(C(=O)NN=Cc2ccc(N(C)C)cc2)cc(OC)c1OC,0,0,5.1,0,5.1
CCOC(=O)c1cc(C(=O)OCC)c(=O)[nH]c1N1CCCCC1,0,0,7.5,0,0
COc1ccc(NC(=O)COc2ccc3c(C)cc(=O)oc3c2)cc1S(=O)(=O)N1CCCCC1,0,0,0,0,-
Cc1cc(C(=O)N/N=C/c2cccc([N+](=O)[O-])c2O)n[nH]1,0,0,0,0,-
O=C(O)CNC(=O)CC1S/C(=N/N=C/c2ccccc2O)NC1=O (configuration not stated),0,0,7.5,0,0
O=C(Nc1ccc(N2CCOCC2)cc1)c1ccncc1,0,0,0,0,-
Cc1cc(C(=O)N/N=C/c2ccc(O)c([N+](=O)[O-])c2)n[nH]1,0,0,6.8,0,6.0
CNC(=O)C1CC(=O)N/C(=N/N=C(\C)c2cccs2)S1 (configuration not stated),0,0,6.1,0,4.7
COc1cc(C(=O)NCC(=O)N/N=C/c2ccc(-c3ccc([N+](=O)[O-])cc3)o2)cc(OC)c1OC,0,0,0,0,-
CCN(CC)S(=O)(=O)c1ccc(N/N=C(\C)c2ccc3c(c2)OCO3)c([N+](=O)[O-])c1,0,0,0,0,-
CCOc1ccc(N(CC(=O)Nc2ccc(OC)cc2)C2=NC3CS(=O)(=O)CC3S2)cc1 (configuration not stated),0,0,0,0,-
CCCOc1ccc(-c2nn(-c3ccccc3)cc2/C=C2\SC(N)=NC2=O)cc1C,0,0,0,0,-
COc1cc(/C=N/Nc2nc3c(c(=O)n(C)c(=O)n3C)n2Cc2ccccc2)ccc1OC(=O)c1ccco1,0,0,5.4,0,0
COc1cc(/C=N/NC(=O)c2cccc(NC(=O)c3ccccc3C)c2)ccc1O,0,0,0,0,-
CCCc1ccc(-c2cc(NC(=O)Cc3c(C)[nH]c4ccccc34)ccc2N(C)c2cccnc2)cc1,-,0,0,0,-
O=C(Oc1ccccc1)n1c(=S)oc2ccccc21,0,0,0,0,-
O=C(O)CC1S/C(=N/N=C/C=C/c2ccccc2[N+](=O)[O-])NC1=O (configuration not stated),0,0,6.2,0,6.3
SMILES,MsrA act,ASAP1 GAP inh,MsrA inhibitor,ARFGAP1 inh,MsrA conf
CN(C)c1ccc(/C=N/NC(=O)c2cccc(N3CCCC3=O)c2)cc1,0,0,7.2,0,7.0
C=C(C1=CCN(S(=O)(=O)C(C)(C)C)[C@@H]1CCO)c1ccccc1,0,0,0,0,-
C/C(CC(C)C)=N/Nc1ccc([N+](=O)[O-])cc1[N+](=O)[O-],0,0,11,0,12
NC(=O)CC(NC(=O)Cc1ccc(Br)cc1)c1ccc(N2CCC(Cc3ccccc3)CC2)c([N+](=O)[O-])c1 (configuration not stated),0,0,0,0,-
CCN1C(=O)C(O)(CC(=O)/C=C/C=C/c2ccccc2)c2ccccc21 (configuration not stated),0,0,5.8,0,0
CCOC(=O)/C(C#N)=C/c1cn(CCC(=O)O)nc1-c1ccc(OC)cc1,0,0,5.0,0,0
CC1Cc2ccccc2N1C(=O)c1cnc2ccccn2c1=O (configuration not stated),0,0,0,0,-
COc1ccc(-c2cc(C(F)(F)F)nc(SCCC(=O)N3CCN(C)CC3)n2)cc1,0,0,0,0,-
CCCCCCSC1=C(C#N)C(=O)NC2(CCCCC2)S1,0,0,5.2,0,0
Cc1cc(C)nc(NC2=NCC(=O)N2c2ccc3c(c2)OCCO3)n1,0,0,8.6,0,6.1
COc1ccc(C=NNC(=O)c2ccccc2NS(=O)(=O)c2cccs2)cc1O,0,0,5.1,0,0
Nc1ccc(-c2nc3ccc(N)cc3[nH]2)cc1,0,0,5.5,0,0
O=C(CN1C(=O)S/C(=C\c2cccs2)C1=O)Nc1ccc(O)cc1C(=O)O,0,0,5.1,0,0
CC1CCN(C(=O)CCC(=O)Nc2nnc(C(F)(F)F)s2)CC1,0,-,-,-,-
C=CCn1c(NC(=O)c2ccco2)nc2ccccc21,0,0,4.8,0,0
CCn1ncc([N+](=O)[O-])c1C(=O)Nc1c(C)cccc1C,0,0,14,0,6.7
Cc1ccc(C(=O)COc2cc(C)nc3nncn23)cc1,0,0,0,0,-
CCOc1ccc(/C=C/c2nc(C#N)c(NCCCOC)o2)cc1,0,0,0,0,-
Cc1ccc(-n2cnc3c(=O)[nH]cnc32)cc1[N+](=O)[O-],0,0,0,0,-
Cc1ccnc(N=Cc2nc(-c3ccccc3Br)oc2O)c1,0,0,6.5,0,0
CCOC(=O)Cn1cc(/C=N/NC(=O)c2ccc(C#N)cc2F)c2ccccc21,0,0,6.2,0,0
CCN(CC)S(=O)(=O)c1cccc(-c2n[nH]c(=S)n2/N=C/c2ccc(OC)cc2)c1,0,0,7.7,0,0
Cc1ccccc1-c1nsc(SCC(=O)c2ccc(Cl)cc2)n1,0,0,0,0,-
CCOC(=O)C1=C(C)NC(C)=C(C(=O)OCC)C1C(=O)OCC(=O)NC,0,0,11,0,0
CCN(CC)c1ccc(/C=N/NC(=O)CNC(=O)c2ccccn2)cc1,0,0,6.0,0,0
SMILES,MsrA act,ASAP1 GAP inh,MsrA inhibitor,ARFGAP1 inh,MsrA conf
NS(=O)(=O)c1ccc(CNC(=O)CCSCCC(=O)NCc2ccc(S(N)(=O)=O)cc2)cc1,0,0,0,0,-
Cc1cccc2cc(/C=C3\N=C(c4ccccc4)OC3=O)c(N3CCOCC3)nc12,0,0,0,0,-
Cn1ccsc1=NC(=O)c1cccc(C#N)c1,0,0,5.5,0,0
Cc1cccn2c(=O)nc(SCC(=O)N3CCCC3)nc12,0,0,0,0,-
Cc1nc2c3cc(F)ccc3n(Cc3ccc(F)cc3)c2s1,0,0,0,0,-
COc1cccc(/C=N/n2c(CO)nc3ccccc32)c1OC,0,0,10,0,13
Cc1ccccc1Nc1c(N)c(=O)oc2ccccc12,0,0,6.1,0,7.8
O=C(NCc1cccnc1)c1cc(C2CCCN(C(=O)c3cccs3)C2)on1 (configuration not stated),0,0,0,0,-
